These results are taken from ChEMBL document CHEMBL1156683, “Basic 3-hydroxypyridin-4-ones: potential antimalarial agents” (Eur J Med Chem, 2008).

SMILES strings stand for the structures.

Data set [1] has as its system Rattus norvegicus. Description: Iron-clearing efficiency in po dosed [59Fe]ferritin-loaded Wistar rat assessed as iron removal. Format: functional. An outline of the steps: (§1)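 Male Wistar rats, normal, fasted, 190–230 g. Hepatocytes labelled with ⁵⁹Fe by tail-vein [⁵⁹Fe]ferritin; chelator given orally 1 h later, controls received water. Individual metabolic cages collected urine and faeces; food allowed 1 h after dosing, water unrestricted. Killed 24 h after ferritin; liver and gastrointestinal tract with contents and faeces gamma counted.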

The test system of the next data set is Plasmodium falciparum. The data set can be described thus: Antimalarial activity against chloroquine-resistant Plasmodium falciparum TM267TR after 24 hrs by [3H]hypoxanthine. Format: functional, organism-based. The gist of the method: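 Clone maintained in human red cells in RPMI 1640 with 10% human serum, 25 mM HEPES and 25 mM NaHCO₃. Cultures were sorbitol-synchronized, washed, then diluted with normal red cells to 1% hematocrit and 0.5% parasitemia. Incubated with serial dilutions of chelator. ³H-hypoxanthine pulse for a further 18 h, then harvested and counted by scintillation. IC₅₀ by non-linear regression of triplicate dose-response curves.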

Data set [2] in a line: Octanol-MOPS buffer distribution coefficient, DC at pH 7.4. The data set is classed as physicochemical. The note with it: octanol/water. An outline of the steps:
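Automated continuous-flow filter-probe method, 1-octanol versus 50 mM MOPS buffer pH 7.4, phases mutually presaturated. Compound dissolved in buffer to absorbance 0.5–1.5 units at a preselected wavelength; aqueous phase separated by hydrophilic cellulose filter and read by absorbance. n = 5.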

Data set [3] has as its system Rattus norvegicus. The data set can be described thus: Iron-clearing efficiency in po dosed [59Fe]ferritin-loaded Wistar rat assessed as iron mobilization. Format: functional. The gist of the method: as §1
Data set [4] in a line: Partition coefficient, log P of the compound. Format: physicochemical. The note with it: octanol/water. The gist of the method:
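Calculated from the measured octanol/MOPS pH 7.4 distribution coefficient divided by the fraction of neutral species at pH 7.4, which is derived from the measured pKa values.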

Data set [5] in a line: Dissociation constant, pKa corresponding to deprotonation of the basic substituent by spectrophotometric titration. Format: physicochemical. An outline of the steps: (§2)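 Ligand protonation constants from an automated titration system, potentiometric and spectrophotometric read-outs. Values optimized by non-linear least-squares regression, accuracy ±0.02 pH unit.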
Data set [6] in a line: Dissociation constant, pKa corresponding to protonation of the 4-hydroxy group by spectrophotometric titration. Format: physicochemical. The gist of the method:
as §2

The nature of data set [7]: Dissociation constant, pKa corresponding to deprotonation of the basic substituent by potentiometric titration. The data set is classed as physicochemical. An outline of the steps: as §2
Data set [8] in a line: Dissociation constant, pKa corresponding to dissociation of the 3-hydroxyl group by spectrophotometric titration. Format: physicochemical. The gist of the method: as §2
A short description of data set [9]: Dissociation constant, pKa corresponding to protonation of the 4-hydroxy group by potentiometric titration. Format: physicochemical. The gist of the method: as §2
The nature of data set [10]: Dissociation constant, pKa corresponding to dissociation of the 3-hydroxyl group by potentiometric titration. The data set is classed as physicochemical. The gist of the method: as §2

For the compound `CCn1ccc(=O)c(O)c1C(C)O` (stereo unspecified), the Activity in the data set with Rattus norvegicus [1] is listed as 44.5%; with Rattus norvegicus [3] it was 48.4%. The same compound registered an IC50 in the data set on Plasmodium falciparum of 45 µM. In [2], the D is 0.266. This compound also yielded a logP in [4] of -0.557.
In the data set with Plasmodium falciparum, `Cn1c(CO)cc(=O)c(O)c1CN1CCCCC1` had a half-inhibitory concentration (IC50) of 29 µM. Moreover, the pKa in [5] came out at 6.67; in [6], 2.41; in [7] it was 6.74; in data set [8] it was 10.4; in data set [9], 2.14; in [10] it was 10.5. Further, in [2], the D was 1.636. Moreover, the logP in data set [4] worked out at 0.295.
In turn, `Cn1c(CO)cc(=O)c(O)c1CN1CCOCC1` returned an IC50 with Plasmodium falciparum of 35 µM. Moreover, the pKa was 4.99 in [5]; 2.14 in data set [6]; 5.1 in [7]; 9.75 in data set [8]; 1.98 in data set [9]; 9.77 in data set [10]. This compound registered a D in data set [2] of 0.17. Also, in [4], the lipophilicity (logP) was -0.765.
As to `Cc1c(O)c(=O)ccn1CCN1CCCCC1`, the figures for the Activity in the data set with Rattus norvegicus [1] and in the data set with Rattus norvegicus [3] were 18.8% and 22.7%, respectively. The same compound had an IC50 in the data set with Plasmodium falciparum of 35 µM. Moreover, the pKa in data set [5] amounted to 7.47; in data set [6] it was 2.88; in data set [7], 7.42; in data set [8] it was 9.71; in data set [9] it was 2.77; in [10], 9.63. This compound also yielded a D in data set [2] of 0.96. In [4], this compound had a logP of 0.31.
`O=c1ccn(CCN2CCCCC2)c(CO)c1O`: the Activity in the data set on Rattus norvegicus [1] was determined as 19.4%; with Rattus norvegicus [3], 23.3%. In addition, in the data set on Plasmodium falciparum, 10 µM corresponded to half-maximal inhibition (IC50). Moreover, the pKa in [5] stood at 7.43; in [6] it was 2.2; in data set [7], 7.35; in data set [8], 9.24; in [9] it was 2.25; in data set [10], 9.28. In [2], this compound registered a D of 0.501. The compound further came in with a logP in data set [4] of 0.019.
Turning to `Cc1c(O)c(=O)ccn1CCN(C)C`, the results for the Activity with Rattus norvegicus [1] and in the data set on Rattus norvegicus [3] were 9.1% and 13%, respectively. In the data set on Plasmodium falciparum, this compound returned an IC50 of 80 µM. The pKa turned out to be 7.02 in data set [5]; 2.86 in [6]; 7.05 in data set [7]; 9.58 in data set [8]; 2.74 in data set [9]; 9.75 in [10]. In [2], this compound gave a D of 0.154. This compound also had a logP in [4] of -0.657.
With `Cn1cc(O)c(=O)cc1CN1CCCCC1`, the half-maximal inhibitory concentration (IC50) with Plasmodium falciparum came to 31 µM. Besides, the pKa in data set [5] was 6.72; in data set [6] it was 2.16; in [7] it was 6.74; in data set [8] it was 8.86; in [9], 2.15; in data set [10], 8.85. Besides, the D in data set [2] came to 3.493. Further, in data set [4], the logP stood at 0.64.
Take `CC(O)c1c(O)c(=O)ccn1CCN1CCCCC1` (stereo unspecified): the Activity was determined as 19.2% in the data set on Rattus norvegicus [1] and 23.1% with Rattus norvegicus [3]. Besides, in the data set with Plasmodium falciparum, it took 8 µM to reach half-maximal inhibition (IC50). Also, the pKa was 7.35 in data set [5]; 2.14 in data set [6]; 7.37 in [7]; 8.73 in data set [8]; 2.17 in data set [9]; 8.7 in [10]. In addition, the D in [2] is 0.908. In data set [4], this compound registered a logP of 0.242.
With `CCc1c(O)c(=O)ccn1CCCn1ccnc1`, the Activity in the data set on Rattus norvegicus [1] is on record as 2.9%; in the data set on Rattus norvegicus [3], 6.8%. The same compound yielded a 50% inhibitory concentration (IC50) in the data set with Plasmodium falciparum of 65 µM. Also, the pKa stood at 6.47 in [5]; 3.15 in [6]; 6.55 in data set [7]; 9.66 in [8]; 3.09 in [9]; 9.71 in data set [10]. In data set [2], this compound had a D of 0.42. This compound came in with a logP in [4] of -0.326.
Take `Cc1c(O)c(=O)ccn1CCCn1ccnc1`: the Activity in the data set on Rattus norvegicus [1] was 1.4%; in the data set on Rattus norvegicus [3], 5.3%. Besides, half-maximal inhibition in the data set on Plasmodium falciparum (IC50) was put at 85 µM. Also, the pKa in data set [5] was 6.71; in data set [6] it was 3.08; in [7], 6.6; in data set [8] it was 9.82; in [9], 3.13; in [10], 9.92. The D in [2] is 0.344. This compound also displayed a logP in [4] of -0.392.
Take `CCN(CC)CCn1ccc(=O)c(O)c1C`: the values for the Activity in the data set on Rattus norvegicus [1] and with Rattus norvegicus [3] were 8.5% and 12.4%, respectively. In the data set with Plasmodium falciparum, this compound displayed a concentration for half-maximal inhibition (IC50) of 50 µM. Also, the pKa in data set [5] was determined as 7.5; in data set [6], 2.66; in data set [7] it was 7.53; in data set [8], 9.6; in data set [9], 2.63; in data set [10], 9.65. The D in data set [2] is on record as 0.493. This compound yielded a logP in data set [4] of 0.059.
`CCc1c(O)c(=O)ccn1CCN1CCCCC1`: the Activity in the data set on Rattus norvegicus [1] worked out at 26.5%; in the data set on Rattus norvegicus [3] it was 30.4%. Besides, it took 25 µM to reach half-maximal inhibition in the data set on Plasmodium falciparum (IC50). In addition, the pKa came to 7.38 in [5]; 2.74 in data set [6]; 7.34 in [7]; 9.7 in data set [8]; 2.73 in [9]; 9.67 in data set [10]. The same compound gave a D in [2] of 4.591. The logP in data set [4] is 0.946.
As for `Cc1c(O)c(=O)ccn1CCN1CCOCC1`, the IC50 in the data set on Plasmodium falciparum was found to be 50 µM. Moreover, the pKa turned out to be 4.91 in data set [5]; 2.64 in [6]; 4.89 in data set [7]; 9.68 in data set [8]; 2.67 in data set [9]; 9.71 in data set [10]. In addition, the D in data set [2] is given as 0.122. This compound also returned a logP in data set [4] of -0.909.
`Cc1cc(=O)c(O)c(CN2CCCCC2)n1C` returned an IC50 in the data set on Plasmodium falciparum of 23 µM. Further, the pKa in [5] worked out at 6.98; in data set [6], 2.73; in [7], 7.07; in data set [8] it was 10.3; in data set [9], 2.5; in [10], 10.8. Moreover, the D in data set [2] stood at 2.536. Besides, the logP in data set [4] was determined as 0.559.
For the compound `CCc1c(O)c(=O)ccn1CCN(C)C`, the Activity in the data set with Rattus norvegicus [1] is recorded as 16.4%; in the data set with Rattus norvegicus [3] it was 20.3%. It took 85 µM to reach half-maximal inhibition with Plasmodium falciparum (IC50). Moreover, the pKa was found to be 7.16 in data set [5]; 2.68 in [6]; 6.88 in [7]; 9.58 in [8]; 2.62 in data set [9]; 9.66 in [10]. In [2], the D stood at 0.538. Further, the log partition coefficient (logP) in [4] is -0.114.
`O=c1cc(CN2CCCCC2)n(CCN2CCCCC2)cc1O` came in with an IC50 in the data set with Plasmodium falciparum of 21.5 µM. For the same compound, the pKa in [5] is 7.6; in data set [6], 2.04; in data set [7] it was 7.58; in data set [8], 8.95; in data set [9] it was 1.16; in [10], 8.83. In addition, the D in data set [2] is given as 26.11. Moreover, the log partition coefficient (logP) in data set [4] worked out at 1.84.
Regarding `Cc1cc(=O)c(O)c(CN2CCOCC2)n1C`, half-maximal inhibition in the data set with Plasmodium falciparum (IC50) was put at 50 µM. Also, the pKa in data set [5] is 4.82; in [6] it was 2.43; in data set [7], 4.89; in [8], 9.72; in data set [9], 2.38; in [10], 10.1. For the same compound, in data set [2], the D is on record as 0.364. The compound further gave a logP in [4] of -0.435.
Turning to `CCc1c(O)c(=O)ccn1CC`, the values for the Activity in the data set on Rattus norvegicus [1] and in the data set on Rattus norvegicus [3] were 54.4% and 58.3%, respectively. This compound also returned an IC50 in the data set with Plasmodium falciparum of 55 µM. In addition, the D in [2] is 1.79. The logP in data set [4] turned out to be 0.257.
Take `Cc1c(O)c(=O)ccn1C` [DEFERIPRONE]: the Activity in the data set on Rattus norvegicus [1] stood at 9.5%; in the data set on Rattus norvegicus [3], 13.4%. In the data set on Plasmodium falciparum, this compound registered an IC50 of 67.5 µM. The D in data set [2] turned out to be 0.17.
